Keap1 Nrf2 FP: Keap1-Nrf2 protein-protein interaction inhibitors, primary screen, biochemical, fluorescence polarization, single point; Kelch-like ECH-associated protein 1 (Homo sapiens), Q14145; Keap1 Kelch-Nrf2 peptide fluorescence polarization, 1536-well; inhibition, % at 9.4 µM; actives 0.15% (n = 340,000); in the data active means inhibition above about 12%;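 further: human Keap1 Kelch domain with fluorescein labeled Nrf2 9mer peptide probe; 0% = neutral control wells and 100% = peptide positive control; higher means more block of Keap1 binding to Nrf2 peptide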
CAL PDZ FP-1: CAL PDZ peptide-binding inhibitors, primary screen, biochemical, fluorescence polarization, Cer-tagged CAL PDZ, HTS; Golgi-associated PDZ and coiled-coil motif-containing protein (Homo sapiens), Q9HD26; purified CAL PDZ, TMR-peptide fluorescence polarization, 1 h; inhibition, % at 20 µM; actives 0.02% (n = 330,000); AID 504414, 2011;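 active means highest replicate inhibition of at least 40%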;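 further: plate controls were DMSO neutral control wells for no effect and unlabeled competitor peptide control wells for full effect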
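material = purified tagged CAL PDZ domain construct (CerCALP) | buffer or medium = sodium phosphate/NaCl buffer pH 7.4 with TCEP, IgG, Thesit | reagent = TMR-labelled reporter peptide T*-PRC34 bound in PDZ groove | incubation = 1 h room-temperature incubation prior to read | measured by = fluorescence polarization (mP) | evaluation = percent inhibition from loss of millipolarization | control set = unlabelled peptide and DMSO controls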
APOBEC3G inh: APOBEC3G DNA deaminase inhibitors, primary screen, biochemical, fluorescence, single-stranded DNA substrate, uHTS; recombinant A3G, ssDNA deamination FAM/TAMRA fluorescence; inhibition, % at 20 µM; actives 0.28% (n = 330,000); AID 493012, 2011;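 active means inhibition of at least 40% at 20 µM, with no more than 30% in the related APOBEC3A deaminase screen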;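 further: plate controls were DMSO wells with A3G for no effect and wells lacking A3G enzyme for full effect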
A3A deaminase: APOBEC3A ssDNA deaminase inhibitors, primary screen, selectivity assay for APOBEC3G inhibitor project, biochemical, FAM/TAMRA oligo cleavage fluorescence. recombinant A3A, FAM/TAMRA ssDNA deamination fluorescence. actives 0.41% (n = 330,000). DNA dC->dU-editing enzyme APOBEC-3A (Homo sapiens), P31941. inhibition, % at 20 µM;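 active means at least 40% inhibition at 20 µM here, with at most 30% in a related deaminase screen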;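 further: plate controls were A3A with DMSO for no effect and wells lacking A3A enzyme for full effect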
Target sequence (P31941 whole entry, looked up): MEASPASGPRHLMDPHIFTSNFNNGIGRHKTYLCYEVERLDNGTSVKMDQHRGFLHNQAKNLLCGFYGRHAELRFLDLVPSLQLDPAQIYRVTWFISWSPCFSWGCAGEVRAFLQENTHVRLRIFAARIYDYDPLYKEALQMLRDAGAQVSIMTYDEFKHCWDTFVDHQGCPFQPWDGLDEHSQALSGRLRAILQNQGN
CAL PDZ FP-2: untagged CAL PDZ binding inhibitors, primary screen, biochemical, fluorescence polarization, HTS. Golgi-associated PDZ and coiled-coil motif-containing protein (Homo sapiens), Q9HD26. purified CAL PDZ, TMR-peptide fluorescence polarization, 1 h. inhibition, % at 24.9 µM. actives 0.92% (n = 300,000);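 active means mean inhibition of at least 30% with at least half of replicates also reaching 30%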;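 further: 0% = DMSO neutral control and 100% = excess unlabeled competitor peptide PRC23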
LANA DNA inh: inhibitors of KSHV C-LANA binding to DNA, primary screen, biochemical, fluorescence polarization, FAM-LBS DNA, MBP-C-LANA, single point | actives 0.078% (n = 340,000) | inhibition, % at 9 µM | Kaposi's sarcoma herpesvirus LANA C-terminal domain (residues 932-1162) DNA binding;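 active means highest replicate inhibition at or above 60% at 9 µM, even if other replicates fall short; inactive means all replicates below 60% inhibition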;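 further: 0% = neutral control wells and 100% = 4 µM acridine orange control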
A3G conf: APOBEC3G deaminase inhibitor retest, confirmation, biochemical, fluorescence, single-stranded DNA substrate, single concentration | shares compounds with APOBEC3G inh | recombinant A3G ssDNA deaminase, UDG/FAM-TAMRA fluorescence | inhibition, % at 20 µM | actives 72% (n = 890) | AID 493152, 2011;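 active means inhibition reaching a set limit in any replicate at 20 µM, the limit being 80% of the first screen's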
UDG ctr A3G: E. coli UDG inhibitors, confirmation, counter-screen for APOBEC3G inhibitor project, biochemical, single concentration, fluorescence, FAM/TAMRA oligo. shares compounds with APOBEC3G inh. UDG counterscreen. inhibition, % at 20 µM. 710 tested, under 10 active;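 active means compounds giving 40% or more inhibition at 20 µM in any one of the three replicates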;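 further: plate controls were DMSO wells with UDG and oligo for no effect and DMSO wells lacking both for full effect; inhibitors lower the FAM signal released by uracil excision and alkaline cleavage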
Target sequence (P12295 whole entry, looked up): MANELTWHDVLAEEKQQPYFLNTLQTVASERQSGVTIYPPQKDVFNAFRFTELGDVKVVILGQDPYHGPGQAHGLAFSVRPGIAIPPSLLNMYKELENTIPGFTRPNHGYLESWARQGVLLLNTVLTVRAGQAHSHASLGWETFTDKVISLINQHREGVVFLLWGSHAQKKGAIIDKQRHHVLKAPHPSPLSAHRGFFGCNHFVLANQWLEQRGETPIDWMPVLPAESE
The depositor's hits bear a star; . = no result given; + = active, no number. Rows were chosen to be rich in hits. Some 1.7% of all compounds tested hit in one or more screens of this group.

SMILES	Keap1 Nrf2 FP	CAL PDZ FP-1	APOBEC3G inh	A3A deaminase	CAL PDZ FP-2	LANA DNA inh	A3G conf	UDG ctr A3G
Cc1ccc(-c2n[nH]c(=S)n2/N=C\c2ccco2)cc1	-2	0	42*	-3	6	2	76*	6
Cc1cc(C)c2c(=O)n(CC(=O)Nc3cccc(F)c3)sc2n1	3	-2	76*	5	4	0	84*	1
Cc1cc(O)c(/C=N/Nc2ccccc2Cl)c(=O)o1	2	-1	47*	-2	-2	1	3	-2
CCc1ccc(/C=C2/Sc3ccccc3N(CC(=O)NCC3CCCO3)C2=O)cc1 (centres undefined)	-3	-3	-5	-6	-3	-2	.	.
COc1nc(OC)nc(Oc2ccc([N+](=O)[O-])cc2Cl)n1	-3	-1	-3	0	3	-2	.	.
COC(=O)c1cc2ccccc2c(-c2c(OC)c(C(=O)OC)cc3ccccc23)c1OC	-2	0	-4	3	-4	1	.	.
COCc1cc(C)c(C#N)c(=S)[nH]1	-4	1	80*	2	.	1	79*	-3
Nc1ccc2c(S(=O)(=O)O)cccc2c1S(=O)(=O)O	-2	-2	.	.	-18	2	.	.
O=C(Cc1ccccc1)NNC(=S)NC(=O)c1cccnc1	3	-1	43*	-4	.	-1	14	1
S=c1[nH]nc(COc2ccccc2)n1/N=C/c1cccnc1	-1	-2	56*	-1	-2	0	77*	-3
CCn1c(-c2cc3c(C(F)(F)F)nn(C)c3s2)n[nH]c1=S	2	0	41*	-8	.	-1	63*	-2
CN(C)c1ccc(/C=N/n2c(-c3cccnc3)n[nH]c2=S)cc1	-4	-2	45*	-3	-1	0	83*	-2
CCOc1ccc(OCCC(=O)OCC(=O)NC(C)c2ccccc2)cc1 (centres undefined)	-6	0	-6	7	.	-1	.	.
CC(C)(CS(=O)(=O)[O-])NC(=O)CC[N+](C)(C)CCO	-1	1	88*	9	-4	82*	94*	.
Cn1c(-c2cc3c(C(F)(F)F)nn(C)c3s2)n[nH]c1=S	-3	.	53*	-2	-2	0	77*	1
CC(C)n1cc(CN2CCC(n3nccc3NC(=O)Cc3ccccc3)CC2)cn1	5	-2	71*	4	-3	1	4	.
Nc1ccc(S(=O)(=O)NC2(C(F)(F)F)NC(=O)N(c3ccccc3F)C2=O)cc1 (centres undefined)	-3	-4	0	0	-2	1	.	.
COc1cccc(/C=N/N2C(=O)CSC2=S)c1O	0	1	-2	-3	-4	0	.	.
O=C(Nc1cc(S(=O)(=O)Nc2ccc(Cl)cc2)ccc1O)c1ccc(S(=O)(=O)N2CCCCCC2)cc1	0	0	53*	0	-21	0	44*	11
COc1cc(C=O)ccc1OC(=O)c1cccnc1	-3	-1	-10	-4	-4	-4	.	.
COc1ccccc1NS(=O)(=O)c1cc(NC(=O)c2sccc2C)ccc1N1CCCC1	-2	0	42*	-1	4	-1	+	-3
COC(=O)c1cc(=O)nc2sc(-c3ccc(F)cc3)nn12	-6	-2	42*	6	-21	0	34*	-3
O=Cc1c(N2CCN(c3ccccc3)CC2)nc2ccccn2c1=O	-8	-1	-4	0	-1	1	.	.
COc1ccccc1CNC(=O)c1ccc(NC2=NC3CS(=O)(=O)CC3S2)cc1 (centres undefined)	0	-2	-5	-4	-4	-1	.	.
CCc1ccc(NC2=CC(=O)C(=O)c3ccccc32)cc1	-1	0	-3	1	1	1	.	.
SMILES	Keap1 Nrf2 FP	CAL PDZ FP-1	APOBEC3G inh	A3A deaminase	CAL PDZ FP-2	LANA DNA inh	A3G conf	UDG ctr A3G
CNc1n[nH]c(=S)s1	-7	0	67*	-4	.	0	76*	-6
COC(=O)/C=C1\OC(c2ccccc2)=CC1=O	.	.	-5	-3	.	.	.	.
O=C(O)C1CCN(Cc2cccnc2)CC1	-4	0	-4	0	-2	0	.	.
O=C(OCC(=O)N1CCOCC1)c1cccc(S(=O)(=O)N2CCCc3ccccc32)c1	2	0	-6	2	-2	-1	.	.
CCOC(=O)c1[nH]cc(-c2ccccc2)c1N1CCOCC1	-2	.	62*	1	-3	0	41*	-4
O=C(NCCC(=O)N1CCc2ccccc21)c1ccccc1Cl	3	-2	-1	-1	15	-1	.	.
CCS(=O)(=O)c1ccc2oc(Nc3ccc(C(C)C)cc3)nc2c1	-5	-1	68*	1	-2	-1	78*	2
COc1ccc(C(=O)OCC(=O)N2CCN(C(=O)c3ccco3)CC2)cc1OC	-2	1	-2	1	-4	0	.	.
Cc1ccc(S(=O)(=O)NCC(C)NC(=O)CN2CCOCC2)cc1 (centres undefined)	1	-3	2	4	-8	0	.	.
CN(C)CCN(C(=O)c1ccc2ccccc2c1)c1nc2ccc(F)cc2s1	-1	-2	-6	-6	-3	0	.	.
O=C(N/N=C/c1ccc2c(c1)OCO2)c1ccc2c(c1)OCCO2	-6	-3	-10	6	1	1	.	.
COc1ccccc1CNC(=O)C(NC(=O)c1ccccc1)C(C)C (centres undefined)	-6	-1	-2	4	.	0	.	.
c1ccc(CCc2nn3c(Cn4cnc5ccccc54)nnc3s2)cc1	0	-4	49*	0	.	-2	21*	-6
